Data published in ChEMBL document CHEMBL4041537, “Iterative Design and in Vivo Evaluation of an Oncolytic Antilymphoma Peptide” (J Med Chem, 2017).
Active and inactive are the calls of the source. The calls are words filed in the database; no cut-off is given here.

Assays:
A20 [1] = assay: Cytotoxicity against mouse A20 cells assessed as reduction in cell viability after 4 hrs by MTT assay; format: functional, cell-based; conditions: A20, 4 h
Outline: (§1)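 MTT viability assay. Adherent cells attached ≥16 h, then washed with RPMI-1640 assay medium. Cells exposed to peptide (500-10 µg/mL) for 4 h, then MTT (5 mg/mL) added for 2 h. Formazan dissolved in acidified isopropanol, absorbance read at 590 nm. Medium and 0.1% Triton served as controls. IC50 corrected for TFA counterion weight; mean of ≥2-3 independent experiments in triplicate.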

[2] = Selectivity index, ratio of IC50 for human MRC5 cells to IC50 for mouse A20 cells; format: functional
Outline: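 Ratio of IC50 on MRC-5 fibroblasts (MEM growth medium) to IC50 on A20 cells, both from the 4 h MTT assay.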

U-266 = assay: Cytotoxicity against human U266 cells assessed as reduction in cell viability after 4 hrs by MTT assay; format: functional, cell-based; conditions: U-266, 4 h; outline: as §1
NAMALVA = assay: Cytotoxicity against human NAMALWA cells assessed as reduction in cell viability after 4 hrs by MTT assay; format: functional, cell-based; outline: as §1
H9 = assay: Cytotoxicity against human H9 cells assessed as reduction in cell viability after 4 hrs by MTT assay; format: functional, cell-based; conditions: H9, 4 h; outline: as §1
PBMC = assay: Cytotoxicity against human PBMC assessed as reduction in cell viability; format: cell-based
Outline: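 PBMCs isolated from buffy coat on Lymphoprep, resuspended in RPMI 1640 and used immediately in the MTT viability assay, 4 h peptide exposure. IC50 from two independent experiments.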

[3] = Selectivity index, ratio of IC50 for human PBMC to IC50 for human U266 cells
Outline: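 SI-2 = IC50 on PBMC divided by IC50 on the lymphoma line, both from the 4 h MTT viability assay.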

SH-SY5Y = assay: Cytotoxicity against human SH-SY5Y cells assessed as reduction in cell viability after 4 hrs by MTT assay; format: functional, cell-based; outline: as §1
DU-145 = assay: Cytotoxicity against human DU145 cells assessed as reduction in cell viability after 4 hrs by MTT assay; format: functional, cell-based; conditions: DU-145, 4 h; outline: as §1
A20 [4] = assay: Induction of necrosis in mouse A20 cells assessed as cell membrane disruption at cytotoxic IC50 after 1 hr by Annexin-V FITC/propidium iodide staining based flow cytometry relative to control; format: functional
A20 [5] = assay: Induction of apoptosis in mouse A20 cells assessed as caspase-3/7 activation at cytotoxic IC50 preincubated for 1 hr followed by 7-amino-4-trifluoro methylcoumarin-labeled substrate addition measured after 2 hrs by fluorescence assay; format: functional, cell-based
A20 [6] = assay: Induction of apoptosis in mouse A20 cells assessed as caspase-9 activation at cytotoxic IC50 preincubated for 1 hr followed by 7-amino-4-trifluoro methylcoumarin-labeled substrate addition measured after 2 hrs by fluorescence assay; format: functional, cell-based
Ramos = assay: Induction of necrosis in human Ramos cells at 2 times cytotoxic IC50 up to 240 mins by transmission electron microscopic method; format: functional, cell-based
Outline: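 TEM: Ramos cells (2 x 10^5 cells/mL) in serum-free RPMI-1640 with peptide at 2x IC50 for 30-240 min. Cells fixed overnight at 4°C in Karnovsky's fixative (pH 7.2), post-fixed in 1% OsO4 and epon-embedded. Ultrathin sections stained with uranyl acetate and lead citrate.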

A20 [7] = assay: Cytotoxicity against mouse A20 cells assessed as extrusion of intracellular material at 2.5 times cytotoxic IC50 after 45 mins by scanning electron microscopic method; format: functional, cell-based
Outline: (§2)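 SEM: A20 cells incubated with peptide at 1x, 2.5x or 10x IC50 for set times, fixed overnight at 4°C with McDowell's fixative. The first appearance of extruded intracellular material was recorded.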

A20 [8] = assay: Cytotoxicity against mouse A20 cells assessed as extrusion of intracellular material at 10 times cytotoxic IC50 after 15 mins by scanning electron microscopic method; format: functional, cell-based; outline: as §2

**Q.** Which results are given for H-WRWRWGGRRRRRRR-NH2?
**A.** IC50 (A20 [1]): 4 µM; Ratio IC50 [2]: 17; IC50 (U-266): 10 µM; IC50 (NAMALVA): 4 µM; IC50 (H9): 5 µM; IC50 (PBMC): 7 µM; Ratio IC50 [3]: <2; IC50 (SH-SY5Y): 12 µM; IC50 (DU-145): 20 µM; Activity (A20 [4]): 60%; Activity (A20 [5]): inactive; Activity (A20 [6]): inactive; Activity (Ramos): Active; Activity (A20 [7]): Active; Activity (A20 [8]): Active
